Active and inactive are the calls of the source. The calls are words filed in the database; no cut-off is given here.
How the values were obtained:
[1] = tested on: L929; test: Cytoprotective activity in Pseudomonas aeruginosa exotoxin induced toxicity in mouse L929 cells assessed as protection factor after 18 hrs by liquid scintillation analysis relative to untreated control; type: functional
Procedure, shortened: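 L929 cells were intoxicated with increasing doses of Pseudomonas exotoxin A for 18 h with compound (30 μM) or DMSO present. Protein synthesis was measured; duplicate wells, mean ± SD, one representative experiment (n = 3).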

[2] = tested on: Vero; test: Inhibition of TcsL-induced cytotoxicity against African green monkey Vero cells assessed as reversal of toxin-induced cell rounding at 30 uM in presence of TcsL after 16 hrs by inverted microscopic analysis relative to ABMA; type: functional, Chlorocebus sabaeus
Procedure, shortened: (§1)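 Vero cells were given compound (30 μM) or DMSO, then increasing doses of TcdB for 4 h or TcsL for 16 h. Cell rounding was imaged by inverted microscope. Rounded cells were counted and normalised to total Hoechst-counterstained cells (>100 cells per treatment).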

[3] = tested on: A549; test: Selectivity index, ratio of CC50 for cytotoxicity against human A549 cells to EC50 for cytoprotective activity in diphtheria-induced cytotoxicity in human A549 cells
[4] = tested on: A549; test: Inhibition of diphtheria induced toxicity in human A549 cells assessed as protection factor at 15 uM incubated for 20 hrs followed by replacement of [14c]-Leucine containing medium and measured after 4 hrs by liquid scintillation analysis relative to untreated control; type: functional
Procedure, shortened: (§2)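 A549 cells were incubated with Baf A1 (0.15 nM), DABMA (15 μM), both, or DMSO vehicle before DT was added, with the compounds kept present throughout. Toxin protection was read as protein synthesis and expressed as protection factor.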

[5] = tested on: A549; test: Inhibition of colony formation in human A549 cells assessed as reduction in colony forming unit at 30 to 60 uM incubated for 16 hrs followed by fresh medium supplementation and measured after 7 days by crystal violet-staining based assay; type: cell-based; details: a549, 16 h
Procedure, shortened: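 Colony-forming assay of A549 cells with compound at 30 or 60 μM, DMSO vehicle, and paclitaxel (5 μM) as positive control; n = 2.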

[6] = tested on: Vero; test: Cytoprotection activity in African green monkey Vero cells assessed as inhibition of diphtheria induced toxicity incubated for 20 hrs followed by replacement of [14c]-Leucine containing medium and measured after 4 hrs by liquid scintillation analysis; type: functional, cell-based; details: Chlorocebus sabaeus
[7] = tested on: A-431; test: Cytoprotection activity in human A431 cells assessed as inhibition of diphtheria induced toxicity incubated for 20 hrs followed by replacement of [14c]-Leucine containing medium and measured after 4 hrs by liquid scintillation analysis; type: functional, cell-based
[8] = tested on: DLD-1; test: Cytoprotection activity in human DLD1 cells assessed as inhibition of diphtheria induced toxicity incubated for 20 hrs followed by replacement of [14c]-Leucine containing medium and measured after 4 hrs by liquid scintillation analysis; type: functional, cell-based
[9] = tested on: A549; test: Induction of lysosomal activation in human A549 cells at 30 uM incubated for 2 hrs by LysoTracker Red staining based confocal microscopic analysis; type: functional, cell-based
Procedure, shortened: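 A549 cells were pretreated 2 h with compound (30 or 60 μM) or DMSO, then stained with LysoTracker Deep Red (50 nM, 30 min) plus Hoechst. Intensity was read from 3 × 3 fields per well (10,000 cells/well) by imaging reader; mean ± SEM, n = 4; confocal images.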

[10] = tested on: A549; test: Increase in cholesterol accumulation in human A549 cells at 30 uM incubated for 18 hrs by choelesterol-avid filipin-3 staining based confocal microscopic analysis; type: functional, cell-based
Procedure, shortened: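 A549 cells were treated 18 h with compound or DMSO, fixed, and stained with Filipin III for cholesterol. Confocal imaging; fluorescence quantified in >30 cells (mean ± SEM), unpaired t test versus DMSO.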

[11] = tested on: A549; test: Induction of lysosomal activation in human A549 cells assessed as increase in endosomal volume by measuring Rab7 expression at 30 uM incubated for 6 hrs by immunostaining based confocal microscopic analysis; type: functional, cell-based
Procedure, shortened: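 A549 cells were pretreated 6 h with compound or DMSO and immunostained for Rab7, with DAPI nuclei. Confocal imaging; fluorescence quantified in >30 cells (mean ± SEM), unpaired t test versus DMSO.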

[12] = tested on: Vero; test: Inhibition of TcsL-induced cytotoxicity against African green monkey Vero cells assessed as reversal of toxin-induced cell rounding at 30 uM in presence of TcsL after 16 hrs by inverted microscopic analysis; type: functional, cell-based; details: Chlorocebus sabaeus; procedure, shortened: as §1
[13] = tested on: Lyssavirus rabies; test: Antiviral activity against RABV infected in BSR cells preincubated for 4 hrs followed by viral infection and further incubated with compounds for 24 hrs by immunostaining-based assay; type: functional, organism-based
Procedure, shortened: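 BSR cells were pretreated 4 h with compound, then infected with RABV (MOI = 14) for 1 h. Cells were washed and kept with compound for 24 h, then fixed and immunostained for the RABV ribonucleocapsid (RNP). Nuclei and RNP images from 15 fields per well (>10,000 cells) were used to calculate percent inhibition.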

[14] = tested on: Zaire ebolavirus; test: Antiviral activity against Zaire EBOV-Mayinga expressing GFP infected in human HeLa cells preincubated for 1 hr followed by viral infection after 24 hrs by DAPI-staining based fluorescence assay; type: functional, organism-based; details: Zaire, 1976, HeLa
[15] = tested on: Zaire ebolavirus; test: Antiviral activity against Zaire EBOV-mayinga expressing GFP infected in human HeLa cells preincubated for 1 hr followed by viral infection after 24 hrs by DAPI-staining based fluorescence assay relative to control; type: functional, 1976
[16] = Cytotoxicity against human HeLa cells assessed as reduction in cell viability incubated for 20 hrs by Alamar blue assay; type: cell-based
[17] = tested on: A549; test: Inhibition of diphtheria induced toxicity in human A549 cells assessed as protection fold at 30 uM incubated for 20 hrs followed by replacement of [14c]-Leucine containing medium and measured after 4 hrs by liquid scintillation analysis relative to ABMA; type: functional
Procedure, shortened: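 Single-concentration screen: 30 μM compound on A549 cells with increasing DT concentrations, read as protein synthesis inhibition. Protection fold was calculated with ABMA as the positive control.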

[18] = tested on: Zaire ebolavirus; test: Potency index, ratio of ABMA EC50 to compound EC50 for antiviral activity against Zaire Ebola virus -Mayinga expressing GFP infected in human HeLa cells; type: functional, 1976
[19] = tested on: A549; test: Induction of morphological changes in human A549 cells assessed as change in golgi apparatus at 30 uM incubated for 24 hrs by cyto-painter dye based inverted microscopic method; type: functional, cell-based
[20] = tested on: A549; test: Induction of morphological changes in human A549 cells assessed as change in endoplasmic reticulum at 30 uM incubated for 24 hrs by cyto-painter dye based inverted microscopic method; type: functional, cell-based
[21] = tested on: Vero; test: Selectivity index, ratio of CC50 for cytotoxicity against African green monkey Vero cells to EC50 for cytoprotective activity in TcsL-induced cytotoxicity in African green monkey Vero cells; parameters: species or system Chlorocebus sabaeus
[22] = Selectivity index, ratio of CC50 for cytotoxicity against mouse L929 cells to EC50 for cytoprotective activity in Pseudomonas aeruginosa exotoxin-induced cytotoxicity in mouse L929 cells; type: toxicity, cell-based; details: read-out: Ratio CC50/EC50
[23] = tested on: HUVEC; test: Cytotoxicity against HUVEC assessed as reduction in cell viability at >100 uM incubated for 20 hrs and measured after 2 hrs by Alamar blue assay; type: cell-based; details: human
[24] = tested on: A549; test: Inhibition of diphtheria induced toxicity in human A549 cells assessed as protection factor at 15 uM incubated for 20 hrs in presence of bafilomycin A1 followed by replacement of [14c]-Leucine containing medium and measured after 4 hrs by liquid scintillation analysis relative to untreated control; type: functional; procedure, shortened: as §2
[25] = tested on: A549; test: Cytotoxicity against human A549 cells assessed as reduction in cell viability at 15 uM incubated for 20 hrs in presence of bafilomycin A1; type: cell-based; details: a549, 20 h

COc1ccc(Br)cc1CNC12CC3CC(C)(CC(C)(C3)C1)C2
fold change (FC) [1]: 4.8 | fold change (FC) [2]: 5.6 | Ratio CC50/EC50 [3]: 4.7 | fold change (FC) [4]: 6.3 | Activity [5]: Non-Toxic | Activity [6]: Active | Activity [7]: Active | Activity [8]: Active | Activity [9]: Active | Activity [10]: Active | Activity [11]: Active | inhibition [12]: Active | inhibition [13]: Active | EC50 [14]: 0.908 µM | inhibition (INH) [15]: >50% | CC50 at 20 h [16]: 117 µM | fold change (FC) [17]: 18.5 | Ratio EC50 [18]: 6.6 | Activity [19]: inactive | Activity [20]: inactive | Ratio CC50/EC50 [21]: 7.38 | selectivity ratio [22]: 4.35 | Activity [23]: Toxic | fold change (FC) [24]: 300 | Activity [25]: Non-Toxic

— ChEMBL document CHEMBL4304791, “DABMA: A Derivative of ABMA with Improved Broad-Spectrum Inhibitory Activity of Toxins and Viruses” (ACS Med Chem Lett, 2019)
